Consider 40 compounds from PubChem BioAssay AID652163 (Broad Institute, 2013).

Where “and” joins values, the source holds several entries; their conditions need not be identical. Identical values can stand only once. In all, about 360,000 compounds went through this assay and about 500 (0.14%) were called active.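 The calls were made as follows: active = mean inhibition of at least 70% across replicates, with every replicate also reaching that level; inconclusive = mean inhibition reaches 70% but some replicates fall short; inactive = mean inhibition below 70%.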 The full list was thinned out, with actives kept by preference.

By inhibition is commonly meant the relative decrease from the control value, in per cent.

Sequence of Protein S100-A4 (Homo sapiens) (P26447 whole entry, looked up): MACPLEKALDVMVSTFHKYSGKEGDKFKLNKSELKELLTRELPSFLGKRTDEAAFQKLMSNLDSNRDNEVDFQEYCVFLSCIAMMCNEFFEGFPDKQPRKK

This assay addresses Protein S100-A4 (Homo sapiens) (UniProt P26447). Nature of the assay: human S100A4 protein-peptide interaction blockers – biochemical, fluorescence polarization, TAMRA-MyoIIA peptide, primary screen (AID 652163). Conditions: at 10.7 µM, stronger effect = higher value. The procedure, abridged:
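Test system: S100A4 monomer protein. Medium: HEPES buffer with Ca2+, pH 7.2. Reagent: fluorescent myosin IIA peptide, 5 nM. Compound dosing: single-point compound testing. Timing: 5 min between mix addition and reading. Benchmarks: DMSO neutral and TFP positive wells.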
(Fluorescence polarisation rises when a labelled molecule tumbles more slowly, as on binding a larger partner.)
Consider `Cc1ccccc1-c1ccc2c(c1)O[C@@H](CN(C)C(=O)Nc1ccc(F)cc1)[C@H](C)CN([C@@H](C)CO)S2(=O)=O`, for which the inhibition was -6.84% (inactive).
For `O=C(C[C@@H]1C=C[C@@H](NS(=O)(=O)c2ccccc2)[C@H](CO)O1)N1CCN(c2ccccc2)CC1` the value was 8.62% (inactive); for `COC(=O)c1c(NC(=O)CSc2nncs2)sc2c1CCCCC2`, -2.13% (inactive).
For `CC(=O)N1Cc2cc(C(=O)NCc3cc(F)cc(F)c3)nc(-c3cccc(C4=CCCC4)c3)c2[C@@H]1CCO` the value was -14.1% (inactive); for `Cc1cccc(CN(C)C[C@H]2OCc3cn(nn3)CCCC(=O)N([C@@H](C)CO)C[C@H]2C)c1`, -6.24% (inactive).
In the case of `COc1ccc(C(=O)Nc2ccc3c(c2)OC[C@H](C)N(C(C)=O)C[C@@H](C)[C@@H](OC)CN(C)C3=O)cc1` it was -16% (inactive); in that of `CN(C)CC(=O)N[C@H]1CC[C@@H](CCNC(=O)C2CCCC2)O[C@@H]1CO`, 4.07% (inactive); in that of `COc1cccc(-c2ccc3n(c2=O)C[C@H]2[C@H](CO)[C@@H](C(=O)NC4CCCC4)[C@@H]3N2C)c1`, 6.59% (inactive).
For the compound `COc1cccc(C(=O)Nc2ccc3c(c2)C(=O)N(C)[C@H]2CC[C@@H](CC(=O)N[C@H](C)c4ccccc4)O[C@H]2CO3)c1`, the inhibition was -0.71% (inactive).
In the case of `C[C@@H]1CCCCO[C@@H](CN(C)C(=O)Cc2ccccc2)[C@H](C)CN([C@@H](C)CO)C(=O)c2cc(NC(=O)Nc3ccc4c(c3)OCO4)ccc2O1` it was 121% (active); in that of `C[C@@H]1CN([C@@H](C)CO)C(=O)c2cc(NS(=O)(=O)c3cn(C)cn3)ccc2O[C@@H]1CN(C)C(=O)NC1CCCCC1`, 12.5% (inactive).
Consider `CN1CCN(C(=O)C[C@H]2CC[C@H]3[C@@H](COC[C@H](O)CN3C(=O)c3ccc(F)cc3)O2)CC1`, for which the inhibition is -6.97% (inactive).
Consider `CO[C@H]1CN(C)C(=O)c2cc(NC(=O)Nc3ccc4c(c3)OCO4)ccc2OC[C@@H](C)NC[C@@H]1C`, for which the inhibition is 127% (active).
For `C[C@H]1CCCCO[C@H](CN(C)S(C)(=O)=O)[C@@H](C)CN([C@@H](C)CO)C(=O)c2cc(NC(=O)C3CCCCC3)ccc2O1` the value was 3.69% (inactive); for `CCCN1[C@H](C(=O)N2CCCCC2)[C@@H](CO)[C@@H]2Cn3c(ccc(-c4ccccc4F)c3=O)[C@@H]21`, 89.8% (active); for `CO[C@@H]1CN(C)C(=O)c2cc(NC(=O)c3cc(C)on3)ccc2OC[C@@H](C)N(C(C)=O)C[C@@H]1C`, -1.83% (inactive).
With `N#C[C@@H]1[C@@H](c2ccccc2)[C@@H](CO)N1C(=O)c1cc(Cl)cc(Cl)c1`, the inhibition was 3% (inactive).
For the compound `C[C@@H]1CN([C@@H](C)CO)C(=O)Cc2cc(NC(=O)Cc3ccccc3)ccc2O[C@@H]1CN(C)C(=O)Nc1ccc2c(c1)OCO2`, the inhibition is -20.2% (inactive).
In the case of `COc1cccc(C(=O)Nc2ccc3c(c2)OC[C@H](C)NC[C@H](C)[C@H](OC)CN(C)C3=O)c1` it was -5.1% (inactive); in that of `CO[C@H]1CN(C)C(=O)c2ccc(NC(C)=O)cc2OC[C@H](C)N(C(=O)c2ccccc2)C[C@H]1C`, -4.17% (inactive); in that of `C[C@H](CO)N1C[C@H](C)[C@@H](CN(C)C(=O)Nc2ccccc2)Oc2ncc(C3=CCCC3)cc2C1=O`, 2.15% (inactive).
For `C[C@H]1CN([C@@H](C)CO)C(=O)c2cccc(NC(=O)c3cnccn3)c2O[C@H]1CN(C)S(=O)(=O)c1cn(C)cn1` the value was 2.47% (inactive).
In the case of `Nc1ncnc2c1ncn2C1OC(CO)CC1O` (stereo not given) it was 0.763% (inactive).
With `Cn1cnc(S(=O)(=O)N2C[C@H](O)COC[C@@H]3O[C@H](CC(=O)NC4Cc5ccccc5C4)CC[C@H]32)c1`, the inhibition is 2.44% (inactive).
In the case of `CC(C)(O)C#Cc1ccc([C@H]2[C@H]3CN(C(=O)c4ccncc4)CCCCN3[C@H]2CO)cc1` it was -11.2% (inactive).
In the case of `CN(C)C(=O)c1cccc(-c2ccc(C3[C@H]4CNC[C@@H]3N4C(=O)Nc3ccccc3F)cc2)c1` (stereo not given in full) it was -26.3% (inactive) and -7.38% (inactive); in that of `CCS(=O)(=O)N1[C@H](CO)[C@@H](c2ccccc2)C12CN(C(=O)C1CCC1)C2`, -10% (inactive).
As to `O=C(Nc1cccc(C(F)(F)F)c1)c1ccc(N2CCNCC2)c([N+](=O)[O-])c1`, the inhibition was -2.54% (inactive).
In the case of `CO[C@H]1CN(C)C(=O)c2cc(NC(=O)C3CC3)ccc2OC[C@H](C)N(C(=O)CN(C)C)C[C@H]1C` it was 99.6% (active).
In the case of `CO[C@H]1CN(C)C(=O)c2ccc(NS(C)(=O)=O)cc2OC[C@H](C)N(C(=O)C2CCC2)C[C@H]1C` it was 3.67% (inactive); in that of `C[C@@H](NC(=O)C[C@H]1C[C@@H]2c3cc(NC(=O)C4CCC4)ccc3O[C@@H]2[C@@H](CO)O1)c1ccccc1`, 8.72% (inactive).
In the case of `COc1ccccc1-c1cnc2c(c1)C(=O)N([C@H](C)CO)C[C@H](C)[C@@H](CN(C)CC1CCOCC1)O2` it was -8.2% (inactive); in that of `O=C(NC1CCCCC1)[C@@H]1[C@@H](CO)[C@@H]2Cn3c(cccc3=O)[C@@H]2N1C(=O)CC1CC1`, 1.5% (inactive); in that of `O=C(C[C@@H]1CC[C@@H]2[C@H](COC[C@H](O)CN2C(=O)c2ccc3c(c2)OCO3)O1)NC1CCCC1`, 6.17% (inactive).
Take `CCCNC(=O)[C@@H]1[C@@H](CO)[C@@H]2Cn3c(cccc3=O)[C@H]1N2C(=O)C1CCC1`: the inhibition is 6.67% (inactive).
Regarding `C[C@@H]1CN([C@H](C)CO)C(=O)Cc2cc(NS(=O)(=O)c3ccc(Cl)cc3)ccc2O[C@@H]1CN(C)C`, the inhibition was -3.76% (inactive).
In the case of `COc1ccc(S(=O)(=O)N(C)C[C@H]2Oc3ccc(NC(=O)Nc4c(C)noc4C)cc3C(=O)N([C@@H](C)CO)C[C@@H]2C)cc1` it was -9.31% (inactive).
For `CN(C)C(=O)c1ccc(-c2ccc([C@@H]3[C@@H](CO)N4CCCCN(CC5CC5)C[C@H]34)cc2)cc1` the value was 11.7% (inactive); for `C[C@@H]1CN([C@@H](C)CO)C(=O)c2cccc(NC(=O)Nc3ccc(F)cc3)c2O[C@@H]1CN(C)Cc1ccc(C(=O)O)cc1`, 16.9% (inactive).
For `CC(C)NC(=O)Nc1ccc2c(c1)C(=O)N([C@@H](C)CO)C[C@@H](C)[C@H](CN(C)C(=O)Cc1ccccc1)OCCCC[C@H](C)O2` the value was 2.76% (inactive).
